Measured values as given in ChEMBL document CHEMBL1828539, “Development of a novel furocoumarin derivative inhibiting NF-κB dependent biological functions: design, synthesis and biological effects” (Eur J Med Chem, 2011).
The source made the active and inactive calls. The rule behind the calls is not given here.

Legend:
IB3-1 [1] = test: Inhibition of NFkappa B in human IB3-1 cells assessed as inhibition of TNF-alpha-induced IL8 protein release at 30 uM after 24 hrs relative to control; format: cell-based
Method in brief: (§1)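 IB3-1 CF cells in LHC-8 with 5% FBS treated 24 h with compound plus TNF-α (80 ng/ml). IL-8 released into the culture supernatant measured by singleplex bead immunoassay (Bio-Plex): sample incubated with anti-IL-8 beads, then detection antibody, then streptavidin-phycoerythrin, read against cytokine standards as pg/ml; n = 3.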

IB3-1 [2] = test: Inhibition of NFkappa B in human IB3-1 cells assessed as inhibition of TNF-alpha-induced IL8 mRNA accumulation at 10 uM after 24 hrs by RT-PCR analysis relative to control; format: cell-based
Method in brief: (§2)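 IB3-1 CF bronchial cells (ΔF508/W1282X, adeno12/SV40-immortalized) grown in LHC-8 with 5% FBS, without gentamycin, at 37 °C. Exposed to compound and TNF-α (80 ng/ml) for 24 h. Total RNA extracted with TRIzol, oligo(dT)-primed AMV reverse transcription, then 40-cycle real-time PCR with IL-8 primers. IL-8 mRNA expressed relative to uninduced IB3-1 cells; n = 3.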

IB3-1 [3] = test: Inhibition of NFkappa B in human IB3-1 cells assessed as inhibition of TNF-alpha-induced IL8 protein release at 50 uM after 24 hrs relative to control; format: cell-based; method in brief: as §1
IB3-1 [4] = test: Inhibition of NFkappa B in human IB3-1 cells assessed as inhibition of TNF-alpha-induced IL8 mRNA accumulation at 50 uM after 24 hrs by RT-PCR analysis relative to control; format: cell-based; method in brief: as §2
IB3-1 [5] = test: Inhibition of NFkappa B in human IB3-1 cells assessed as inhibition of TNF-alpha-induced IL8 mRNA accumulation at 30 uM after 24 hrs by RT-PCR analysis relative to control; format: cell-based; method in brief: as §2
[6] = Inhibition of reconstituted NF-KB p50-p65 heterodimer/DNA interaction after 20 mins by EMSA
Method in brief: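 p50 (10 ng) plus p65 (10 ng) human NF-κB proteins preincubated 20 min at room temperature with varying compound concentrations in buffer TF, 5% glycerol, 1 mM DTT. 0.25 ng 32P-labeled NF-κB site oligo then added for a further 20 min. Bound and free probe separated on 6% native polyacrylamide gel (0.25× TBE, 200 V); autoradiography.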

IB3-1 [7] = test: Inhibition of NFkappa B in human IB3-1 cells assessed as inhibition of TNF-alpha-induced IL8 protein release at 10 uM after 24 hrs relative to control; format: cell-based; method in brief: as §1
[8] = Inhibition of NF-KB p50 subunit/DNA interaction after 20 mins by EMSA
Method in brief: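 Human NF-κB p50 protein (10 ng) preincubated 20 min at room temperature with varying compound concentrations in buffer TF plus 5% glycerol, 1 mM DTT. Then 0.25 ng 32P-labeled double-stranded NF-κB consensus oligo (5'-CGC TGG GGA CTT TCC ACG G-3') added for 20 min more. Complexes resolved on 6% polyacrylamide gel in 0.25× TBE at 200 V; autoradiography.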

Row | SMILES | inhibition (IB3-1 [1]) | inhibition (IB3-1 [2]) | inhibition (IB3-1 [3]) | inhibition (IB3-1 [4]) | inhibition (IB3-1 [5]) | inhibition [6] | inhibition (IB3-1 [7]) | inhibition [8]
1 | Cc1c(CC(=O)NC(Cc2ccccc2)C(=O)O)c(=O)oc2c(C)c3occ(C(C)(C)C)c3cc12 (racemic) | Active | inactive | Active | Active | Active | Active | inactive | 
2 | Cc1c(CC(=O)N[C@@H](Cc2ccccc2)C(=O)O)c(=O)oc2cc3occ(C(C)(C)C)c3cc12 |  |  |  |  |  | Active |  | Active
3 | Cc1c(CC(=O)NC(Cc2ccccc2)C(=O)O)c(=O)oc2cc3occ(C(C)(C)C)c3cc12 (racemic) |  |  |  |  |  | Active |  | Active
